These results are taken from ChEMBL document CHEMBL4017514, “Discovery of Novel Macrocyclic Hedgehog Pathway Inhibitors Acting by Suppressing the Gli-Mediated Transcription” (J Med Chem, 2017).

The source made the active and inactive calls. The rule behind the calls is not given here.

A short description of data set [1]: Inhibition of hedgehog signaling pathway in mouse Shh Light2 cells harboring Gli2 plasmid assessed as reduction in Gli2-mediated transcriptional activity by luciferase reporter gene assay. The class given is cell-based.
The nature of data set [2]: Inhibition of hedgehog signaling pathway in mouse Shh Light2 cells assessed as reduction in ShhN-induced GLI-mediated transcriptional activity by luciferase reporter gene assay. It is filed as cell-based. In a few lines:
(§1)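 Light II cells (NIH-3T3 stably transfected with Gli-responsive firefly luciferase and Renilla expression vector) stimulated with ShhN conditioned medium. This medium was collected from ShhN-transfected HEK293 cells kept in 0.1% FBS. Firefly luciferase normalized to Renilla. IC50 given as mean ± SD (nM) from three separate experiments.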
Background: In a reporter assay the amount or activity of a reporter protein is the signal.

A short description of data set [3]: Inhibition of hedgehog signaling pathway in mouse Shh Light2 cells harboring Gli1 plasmid assessed as reduction in Gli1-mediated transcriptional activity by luciferase reporter gene assay. The class given is cell-based.
Data set [4] is described as follows: Antitumor activity against mouse Ptch+/- p53-/- medulloblastoma cells implanted in athymic nude mouse assessed as tumor growth inhibition at 25 mg/kg, ip bid for 15 consecutive days. The class given is functional. Particulars: Medulloblastoma cell, read-out: TGI. In a few lines:
(§2)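 Spontaneous ptch+/−;p53−/− intracranial medulloblastomas passaged subcutaneously in athymic nude mice, then 1 mm3 fragments implanted in the right flank. Dosing started at 100−150 mm3 tumor volume, n = 5. Drug given ip twice daily for 15 days as a suspension in 0.5% methylcellulose, 0.2% Tween-80. Caliper volume (length × width2/2) taken twice weekly. TGI calculated on the last day from growth versus vehicle.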

In data set [5] the test system is Mus musculus. Kind of data set: Toxicity in athymic nude mouse implanted with mouse Ptch+/- p53-/- medulloblastoma cells assessed as body weight loss at 25 to 50 mg/kg, ip bid for 15 consecutive days. It is filed as organism-based. The settings on record: in vivo. In a few lines: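 Body weight of nude mice (n = 5) carrying medulloblastoma allografts was followed during 15 days of twice-daily ip dosing in 0.5% methylcellulose/0.2% Tween-80 suspension. Data given as mean ± SD.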

Data set [6] can be described thus: Inhibition of hedgehog signaling pathway in mouse Light2 cells in Shh conditioned medium by Gli-luciferase reporter gene assay. The class given is cell-based. The settings on record: Mus musculus. A digest of the protocol:
as §1

The test system of a further data set is KB. Nature of the data set: Cytotoxicity against human KB cells. The class given is cell-based.
Data set [7] can be described thus: Inhibition of hedgehog signaling pathway in mouse Light2 cells harboring wild type Smo after 36 hrs by Gli luciferase activity. It is filed as cell-based. In a few lines:
(§3)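 Light II cells (NIH-3T3 stably carrying Gli-responsive firefly luciferase and Renilla vector) transfected with wild-type, D473H or W535L Smo plasmid. Exposed to compound for 36 h, then dual luciferase assay with firefly/Renilla normalization. IC50 derived and given as mean ± SD.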

Data set [8] can be described thus: Inhibition of hedgehog signaling pathway in mouse Light2 cells harboring Smo D473H mutant after 36 hrs by Gli luciferase activity. It is filed as cell-based. In a few lines:
as §3

Data set [9] is described as follows: Inhibition of hedgehog signaling pathway in mouse Light2 cells harboring Smo W535L mutant after 36 hrs by Gli luciferase activity. It is filed as cell-based. A digest of the protocol:
as §3

The nature of data set [10]: Antitumor activity against mouse Ptch+/- p53-/- medulloblastoma cells implanted in athymic nude mouse assessed as tumor growth inhibition at 50 mg/kg, ip bid for 15 consecutive days. Particulars: Medulloblastoma cell, read-out: TGI. The class given is functional. A digest of the protocol: as §2
Data set [11] in a line: Inhibition of hedgehog signaling pathway in mouse C3H10T1/2 cells assessed as inhibition of hedgehog-induced cell differentiation after 48 hrs by luminescence assay. The class given is cell-based. Particulars: C3H 10T1/2, 48 h.
The species named for data set [12] is Mus musculus. Kind of data set: Inhibition of hedgehog signaling pathway in mouse Light2 cells in Shh conditioned medium at 1 uM by Gli-luciferase reporter gene assay relative to control. The class given is cell-based.
Data set [13] is filed under the species Mus musculus. Nature of the data set: Inhibition of hedgehog signaling pathway in mouse Ptch+/- p53-/- medulloblastoma cells assessed as reduction in GLI1 mRNA expression at 5 uM by RT-qPCR analysis. A digest of the protocol:
(§4)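 ptch+/−;p53−/− medulloblastoma cells kept in Neurobasal A/B-27 medium with EGF and bFGF, then treated. Gli1 and ptch1 mRNA measured by RT-qPCR. Data given as mean ± SD.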
For orientation: Real-time PCR tracks product formation cycle by cycle.

For data set [14], the species on record is Mus musculus. Kind of data set: Inhibition of hedgehog signaling pathway in mouse Ptch+/- p53-/- medulloblastoma cells assessed as reduction in ptch1 mRNA expression at 5 uM by RT-qPCR analysis. A digest of the protocol: as §4
For data set [15], the species on record is Mus musculus. Nature of the data set: Inhibition of hedgehog signaling pathway in mouse NIH/3T3 cells assessed as downregulation of Shh-induced Gli1 mRNA expression levels at 100 nM after 36 hrs by RT-qPCR analysis. The class given is cell-based. A digest of the protocol: (§5)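 NIH-3T3 or C3H10T1/2 cells treated as indicated for 36 h, then collected for RT-qPCR of Gli1 and ptch1 mRNA. Data given as mean ± SD.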

The species named for data set [16] is Mus musculus. Kind of data set: Inhibition of hedgehog signaling pathway in mouse C3H10T1/2 cells assessed as downregulation of Shh-induced Gli1 mRNA expression levels at 100 nM after 36 hrs by RT-qPCR analysis. It is filed as cell-based. In a few lines: as §5
Data set [17] is filed under the species Mus musculus. Nature of the data set: Inhibition of hedgehog signaling pathway in mouse NIH/3T3 cells assessed as downregulation of Shh-induced ptch1 mRNA expression levels at 100 nM after 36 hrs by RT-qPCR analysis. It is filed as cell-based. In a few lines:
as §5

The species named for data set [18] is Mus musculus. Nature of the data set: Inhibition of hedgehog signaling pathway in mouse C3H10T1/2 cells assessed as downregulation of Shh-induced ptch1 mRNA expression levels at 100 nM after 36 hrs by RT-qPCR analysis. It is filed as cell-based. A digest of the protocol:
as §5

The species named for data set [19] is Mus musculus. Nature of the data set: Inhibition of hedgehog signaling pathway in mouse NIH/3T3 cells harboring sufu shRNA assessed as downregulation of Gli1 mRNA expression at 100 nM by RT-qPCR analysis. It is filed as cell-based.
Data set [20] is filed under the species Mus musculus. Kind of data set: Inhibition of hedgehog signaling pathway in mouse NIH/3T3 cells harboring sufu shRNA assessed as downregulation of ptch1 mRNA expression at 100 nM by RT-qPCR analysis. It is filed as cell-based.
Data set [21] is filed under the species Mus musculus. Kind of data set: Inhibition of hedgehog signaling pathway in mouse Shh Light2 cells harboring Gli1 plasmid assessed as reduction in Gli1-mediated transcriptional activity at 100 nM by luciferase reporter gene assay. It is filed as cell-based.
The species named for data set [22] is Mus musculus. Kind of data set: Inhibition of hedgehog signaling pathway in mouse Shh Light2 cells harboring Gli2 plasmid assessed as reduction in Gli2-mediated transcriptional activity at 100 nM by luciferase reporter gene assay. The class given is cell-based.
Another data set concerns Medulloblastoma cell. Nature of the data set: Antiproliferative activity against mouse Ptch+/- p53-/- medulloblastoma cells assessed as reduction in cell proliferation up to 30 uM after 72 hrs by MTS assay. The class given is functional, cell-based. A digest of the protocol: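 Tumor cells obtained from ptch+/−;p53−/− medulloblastoma allografts by mechanical mincing and collagenase digestion. Cultured in Neurobasal A with B-27, EGF 20 ng/mL, bFGF 20 ng/mL, nonessential amino acids and N-acetylcysteine 60 μg/mL. Exposed to compounds for 72 h, then proliferation read by MTS assay. Data given as mean ± SD.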
In general terms: Tetrazolium dyes change colour on reduction, which living cells bring about.

Data set [23] is filed under the species Homo sapiens. Nature of the data set: Inhibition of PGE2-stimulated TCF/LEF activity in human LS174T cells at 20 uM measured after 6 hrs by dual luciferase reporter gene assay. The class given is cell-based. In a few lines: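 LS174T cells carrying TCF/LEF reporter, stimulated with PGE2 and treated for 6 h. Dual luciferase read-out, firefly normalized to Renilla. Data given as mean ± SD.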

Data set [24] is filed under the species Homo sapiens. Nature of the data set: Inhibition of TNFalpha-induced NFkappaB activation in HEK293 cells at 20 uM after 24 hrs by dual luciferase reporter gene assay. It is filed as cell-based. The settings on record: 1 uM, in the assay text read “1 uM” for “20 uM”. In a few lines:
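HEK293 cells carrying NF-κB firefly reporter plus Renilla, stimulated with TNF-α and treated for 24 h. Cells lysed for dual luciferase assay, firefly signal normalized to Renilla. Data given as mean ± SD.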

The species named for data set [25] is Mus musculus. Nature of the data set: Inhibition of hedgehog signaling pathway in mouse NIH/3T3 cells harboring sufu shRNA assessed as downregulation of Gli1 mRNA expression at 1 uM by RT-qPCR analysis. The class given is cell-based. In a few lines:
(§6)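 Sufu expression in NIH-3T3 cells was reduced by lentivirus carrying Sufu shRNA. Knockdown was checked by immunoblot of Sufu, with GAPDH as loading control, in lysates made in Tris pH 7.4/NaCl/NP-40 buffer with protease and phosphatase inhibitors. Gli1 and ptch1 mRNA were then measured in the knockdown cells by RT-qPCR.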

The species entered for data set [26] is Mus musculus. Nature of the data set: Inhibition of hedgehog signaling pathway in mouse NIH/3T3 cells harboring sufu shRNA assessed as downregulation of ptch1 mRNA expression at 1 uM by RT-qPCR analysis. The class given is cell-based. A digest of the protocol: as §6

Broadly, the IC50 is the concentration at which inhibition is half-maximal. Regarding `COc1ccc(CN2C[C@@H]3CN(S(=O)(=O)c4ccc(Cl)cc4)CC[C@@H]3Oc3c(NC(=O)C4CC4)cccc3C2=O)cc1` (racemic), the IC50 in data set [1] is 24.9 nM; in data set [2] it was 23 nM; in data set [3] it was 29.9 nM; in data set [6] it was 23 nM; in the data set on KB, over 20000 nM; in data set [7], 35.7 nM. The IC50 stood at 37.5 nM in data set [8] and 39.8 nM in data set [9]. Also, the inhibition in vivo at 25 mg/kg in data set [4] was determined as 57.5%. Besides, in the data set with Mus musculus [5], the Activity entry is “Non-Toxic”. The inhibition in vivo at 50 mg/kg in [10] is 73.4%.
A word on the EC50: it is the midpoint of the concentration-response curve. For orientation: inhibition means the percentage by which the read-out fell short of the control. With `C[C@H](CO)N1C[C@H](C)[C@H](CN(C)S(=O)(=O)c2ccc(Cl)cc2Cl)Oc2c(NC(=O)C3CC3)cccc2C1=O`, the EC50 in data set [11] was found to be 60 nM. Moreover, the IC50 in data set [6] is 383 nM. Moreover, the inhibition in the data set filed under Mus musculus [12] is 67%. The inhibition entry in the data set filed under Mus musculus [13] and in the data set listed under Mus musculus [14] was “inactive” in each case.
In turn, `CS(=O)(=O)c1ccc(C(=O)Nc2ccc(Cl)c(-c3ccccn3)c2)c(Cl)c1` [VISMODEGIB] displayed a half-inhibitory concentration (IC50) in data set [6] of 39 nM. This compound also displayed an inhibition in the data set listed under Mus musculus [12] of 93%. In addition, the inhibition entry in the data set listed under Mus musculus [15], in the data set filed under Mus musculus [16], in the data set filed under Mus musculus [17], in the data set filed under Mus musculus [18] and with Medulloblastoma cell was “Active” throughout. Moreover, the inhibition result in the data set listed under Mus musculus [19], in the data set listed under Mus musculus [20], in the data set listed under Mus musculus [21] and in the data set filed under Mus musculus [22] was “inactive” each time.
With `O=S(=O)(NCCNC/C=C/c1ccc(Br)cc1)c1cccc2cnccc12`, in the data set filed under Homo sapiens [23], the inhibition entry was “Active”.
As to `Cc1ccc(S(=O)(=O)/C=C/C#N)cc1`, in the data set filed under Homo sapiens [24], the inhibition entry was “Active”.
Regarding `Cc1sc2c(c1C)C(c1ccc(Cl)cc1)=N[C@@H](CC(=O)OC(C)(C)C)c1nnc(C)n1-2`, the inhibition result in the data set filed under Mus musculus [25] and in the data set filed under Mus musculus [26] was “Active” each time.
In turn, `COc1ccc(CN2C[C@@H]3CCN(S(=O)(=O)c4ccn(C)n4)C[C@@H]3Oc3ccc(NC(=O)C4CC4)cc3CC2=O)cc1` (racemic) returned a half-inhibitory concentration (IC50) in data set [6] of over 1000 nM. The same compound had an inhibition in the data set filed under Mus musculus [12] of 16%.
